Experiment [1] has as its system Human immunodeficiency virus 1. The experiment is described as follows: Inhibition of HIV1 5'-long terminal repeat promoter expression in human 293T cells by luciferase assay. Type of experiment: functional. The following applies: Human immunodeficiency virus 1, HEK-293T. In short, it runs like this: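 293-T cells co-transfected in 10-cm dishes with 5 lg CD-12-luc LTR reporter plus 0.008 lg pCMV-β-galactosidase. Replated after 2 h and cultured 4 h, then exposed to test agent or vehicle for 20 h (lignins) or 21 h (model compounds). Luciferase chemiluminescence normalized to β-galactosidase. IC50 reported; lignin data are means of three independent experiments.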

The nature of experiment [2]: Inhibition of TNF-induced NF-kappaB activation in human […] cells by luciferase assay. Type of experiment: cell-based. The method in brief:
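293-T cells co-transfected with 5 lg NF-κB luciferase reporter plus 0.008 lg pCMV-β-galactosidase, then replated after 2 h. Cultured 19 h (lignins) or 20 h (model compounds) before 1 h pretreatment with test agent. Stimulated with 3 ng/ml TNFα for 5 h. Luciferase chemiluminescence normalized to β-galactosidase activity; IC50 reported.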

Converted amounts (≈) assume the structure as drawn. Some results are limits rather than exact numbers.

Regarding `CCCc1cc(OC)c(O)c(-c2cc(CCC)cc(OC)c2O)c1`, the IC50 in experiment [1] and in experiment [2] was > 150 mg/L in each case.

As for `COc1cc([C@@H]2OC[C@@H]3[C@H]2CO[C@H]3c2ccc(O)c(OC)c2)ccc1O` (single isomer, unassigned) [(+)-PINORESINOL], the IC50 in experiment [1] was > 150 mg/L; in experiment [2], 49 mg/L (≈ 137 µM).

As to `COc1cc(C(=O)[C@@H](CO)Oc2ccccc2OC)ccc1O`, the IC50 in experiment [1] came to 107 mg/L (≈ 336 µM); in experiment [2], 43 mg/L (≈ 135 µM).

Consider `COc1cc([C@H]2Oc3c(OC)cc(/C=C/CO)cc3[C@@H]2CO)ccc1O`, for which the IC50 is 34 mg/L (≈ 94.9 µM) in experiment [1] and 19 mg/L (≈ 53 µM) in experiment [2].

Turning to `COc1cc([C@@H](O)[C@@H](CO)c2ccc(O)c(OC)c2)ccc1O`, the half-inhibitory concentration (IC50) in experiment [1] and in experiment [2] was > 150 mg/L in each case.

In the case of `COc1cc([C@@H](O)[C@@H](CO)Oc2ccccc2OC)ccc1O`, the IC50 is > 150 mg/L in experiment [1] and 126 mg/L (≈ 393 µM) in experiment [2].
